Rows were chosen to be rich in hits. Some 0.8% of all compounds tested hit in one or more screens of this group.
FXIIa mix inh: inhibitors of human coagulation factor XIIa, pooled mixtures; inhibition, % at 5 µM; 0.2% of 62,000 active; purified FXIIa, fluorogenic substrate
Cathepsin G inh: blocks human cathepsin G enzyme activity | P08311 | purified enzyme, AMC-tetrapeptide fluorescence, pooled mixtures | inhibition, % at 5 µM (by protocol) | 0.2% of 62,000 active | AID 581;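 active means inhibition above 20% in each of the two mixture wells holding the compound; inactive means inhibition of 20% or less in either well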
Target sequence (P08311 21-244 limits assumed): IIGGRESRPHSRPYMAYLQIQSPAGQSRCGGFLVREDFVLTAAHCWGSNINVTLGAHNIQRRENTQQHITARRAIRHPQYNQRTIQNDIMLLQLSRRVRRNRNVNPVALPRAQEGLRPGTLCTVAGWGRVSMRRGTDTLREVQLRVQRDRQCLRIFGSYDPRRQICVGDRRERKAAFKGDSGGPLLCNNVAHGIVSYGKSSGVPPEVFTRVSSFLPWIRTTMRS
AP ELISA ortho: orthogonal test for alternative complement pathway inhibitors; Human serum alternative complement pathway, LPS-coated ELISA, C3 deposition; tested in compound mixtures; inhibition, % at 5 µM; 0.08% of 62,000 active; AID 1235;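 active means inhibition above 30% in each of the two pooled mixtures holding the compound, so the lower value exceeds 30%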
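Test system: human serum alternative complement pathway, C3 deposition on LPS-coated wells; also added: Plate-bound LPS; doses: 5 µM per compound in ten-compound mixtures; schedule: 1 h at 37 °C; detection: Anti-C3 ELISA, OD 450 nm; evaluation: percent inhibition of C3 deposition onto LPS; repeats: two pool placements per compound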
Htt clearance: compounds clearing mutant huntingtin protein. HeLa Exon1htt(103Q)mCFP, aggregate imaging; zero = plate's median compound well. inhibition, % at 1.5 µM. 0.42% of 47,000 active;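 active means inhibition of aggregate fluorescence above about 70%, also judged a hit by eye on the cell image, limit read from the data, passing the limit was not always enough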;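 further: cells exposed to compound for three days before fixation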
C1s inh: blocks human complement C1s protease activity. P09871. purified C1s, fluorogenic AMC substrate, pooled mixtures. mean inhibition % of two 10-compound mixtures (stronger effect = higher value), % at 5 µM (by protocol). 0.16% of 62,000 active. AID 538;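 active means inhibition above 20% in each of the two 10-compound mixture wells holding the compound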
FXIa inh mix: factor XIa (human) inhibition, mixture screen; P03951; purified FXIa, fluorogenic substrate, pooled mixtures; inhibition, % at 5 µM; 0.19% of 62,000 active;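 further: each value is inhibition by a whole ten-compound pool holding the compound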
Numbers stand for hits; i = inactive; nt = no result shown. Unless noted, no stated cut-off is given here; in the data, active means inhibition above about 20% (passing the limit was not always enough); inactive means the rest.

SMILES | FXIIa mix inh | Cathepsin G inh | AP ELISA ortho | Htt clearance | C1s inh | FXIa inh mix
COc1cc(C(=O)Nc2cccc(-c3nc4ncccc4o3)c2C)cc(OC)c1OC | i | i | 31 | i | i | i
COc1ccc(CNC(=O)c2cc(-c3ccc(OC)c(OC)c3)on2)cc1 | i | 32 | i | nt | 22 | i
CCn1cc(C2=NOC(C(=O)Nc3c(C)nn(Cc4ccc(F)cc4)c3C)C2)c(C)n1 (stereo not drawn) | i | i | i | nt | i | 21.5
CCC1(C)C2(C#N)C(N)=NC(OC)(OC)C12C#N (stereo not drawn) | i | i | 32.2 | nt | i | i
CN(C)C(=O)CSc1nnc([C@H](Cc2c[nH]c3ccccc23)NC(=O)OC(C)(C)C)o1 | i | i | i | nt | i | i
COC(=O)c1cc(C(=O)OC)cc(N2C(=O)CC(NNC(=O)c3ccccc3Br)C2=O)c1 (stereo not drawn) | nt | nt | nt | 85 | nt | nt
Cc1oc(-c2ccccc2F)nc1CS(=O)CC(=O)NCc1cccs1 (stereo not drawn) | i | i | 40 | nt | i | i
CCCCn1c(=O)n(C)c(=O)c2c(C(F)(F)F)cc(-c3ccncc3)nc21 | 44 | i | i | nt | i | i
O=C(Cn1cc2c(n1)CCCCC2)N1CCCCC1 | i | i | i | nt | i | i
CCOc1ccc(-c2nc(N)ncc2Oc2cccc(OC)c2)c(O)c1 | nt | nt | nt | i | nt | nt
COc1cccc(NC(=O)Cc2ccccc2)c1 | i | i | i | nt | i | i
C=CCn1c(SC(C)C(=O)NC2(C#N)CCCCC2)nnc1-c1ccc(OC)cc1 (stereo not drawn) | i | i | i | i | i | 22
O=S(=O)(Nc1ccccc1F)c1ccc2nsnc2c1 | 21 | i | i | nt | i | i
Cc1cccc(OCC(=O)Nc2cc(C)ccc2O)c1 | i | i | i | 85 | i | i
COc1ccc(-c2cc(C(=O)NCc3cccnc3)no2)cc1 | i | i | i | i | i | i
COc1cc(C(c2sc3nc(C)nn3c2O)N2CCC3(CC2)OCCO3)cc(OC)c1OC (stereo not drawn) | i | i | i | i | i | i
COc1ccc(C(=O)NCc2cccnc2)cc1Br | nt | nt | nt | i | nt | nt
N#Cc1c(-c2cccnc2)c2c([nH]c1=S)CCCC2 | i | i | i | i | i | i
COc1ccccc1CNC(=O)CN(c1ccc(C)cc1)S(=O)(=O)c1c(C)nn(C)c1C | i | i | i | i | i | i
COc1ccc(-c2c3c([nH]c(=S)c2C#N)CCC3)cc1 | i | i | i | 71 | i | i
CCCNC(=O)c1nc2ncc(Br)cn2n1 | i | i | i | i | i | i
O=C(CCSc1ccc(Cl)cc1)N1CCOCC1 | nt | nt | nt | i | nt | nt
CCOC(=O)N1CCN(C(=O)CN(c2cccc(C)c2)S(=O)(=O)c2ccc(C)cc2)CC1 | i | i | i | nt | 58 | i
Cc1ccc(C(=O)NCCNC(=O)CN2CCOCC2)cc1 | i | i | i | i | i | i
Fc1ccc(-c2cc(C(F)(F)F)nc(N3CCCCC3)n2)cc1 | 21 | i | i | i | i | i
SMILES | FXIIa mix inh | Cathepsin G inh | AP ELISA ortho | Htt clearance | C1s inh | FXIa inh mix
CC1=C(C(=O)OCc2ccc3c(c2)OCO3)C(c2ccccc2)NC(=O)N1 (stereo not drawn) | i | i | i | 74.5 | i | i
COc1ccc(S(=O)(=O)Nc2cc(C)cc(C)n2)c2ccccc12 | i | i | i | 86 | i | i
Cc1ccc(N(C(C)C(=O)O)S(=O)(=O)c2cccnc2)cc1 (stereo not drawn) | i | i | i | nt | i | i
COc1cccc(CNC(=O)c2ccccc2N)c1 | i | i | i | 82 | i | i
CC(C)C(CC(=O)N1CCCCC1)C1CCOC(C)(C)C1 (stereo not drawn) | i | 28 | i | i | i | i
Cc1cnc(NC(=O)c2ccc(-c3nc4ccccc4s3)o2)s1 | i | i | i | i | i | i
Cc1ccc2cc3c(NC(=O)c4ccco4)nn(CC(C)C)c3nc2c1 | i | i | i | i | i | i
COn1c(-n2nc(C)cc2C)nc2ccccc2c1=O | i | i | i | nt | i | i
COC(=O)c1sc(N2C(=O)C(O)=C(C(=O)c3ccc(C)o3)C2c2ccc(F)cc2)nc1C (stereo not drawn) | i | 58.8 | i | i | i | 39.8
COc1ccc(NC(=O)NCCN2C(=O)C3C4C=CC(C4)C3C2=O)cc1 (stereo not drawn) | i | i | i | i | i | i
